In the library only some 3.1% were active in any assay of this set; here they are far more common.
Ecoli rRNA inh: selective bacterial rRNA inhibition in E. coli | GFP signal change (wild-type ribosome), % (no concentration beside the values) | actives 1.6% (n = 350,000) | E. coli WT GFP vs humanized-ribosome RFP mutants, fluorescence, 24 h; active compounds read low; DMSO median 0, no signal -100;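 active = significant combined selectivity score with lowered wild-type GFP, culture density cut under 30%, mutant RFP and density less affected; inactive = any of these conditions unmet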
SIRT5 block: sirtuin-5 (human) deacylase inhibition; Q9NXA8; Purified SirT5, succinyl-peptide AMC, trypsin-coupled fluorescence; inhibition, % at 15 µM; actives 1.1% (n = 330,000); AID 652115; in the data active = inhibition above about 15%
ERAP1 HTS inh: ERAP1 (human) enzyme inhibition; recombinant ERAP1, Leu-AMC fluorescence, 60 min; inhibition, % at 10.7 µM; Q9NZ08; actives 0.15% (n = 340,000); AID 652197;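 active = mean replicate inhibition of at least 30%, or all replicates individually reaching that 30% level; inactive = mean below 30% and not every replicate reaching it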;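 also: 0% = neutral control wells and 100% = L-leucinethiol positive control wells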
F508del corr: CFTR F508del correction in bronchial cells | actives 0.36% (n = 350,000) | activity (quench increase), % at 7.58 µM | CFBE cells, YFP halide quenching; stimulated with forskolin plus potentiator P3; % fluorescence drop versus neutral controls;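 active = mean added fluorescence quench of at least 8% versus neutral control, with both replicates also reaching 8%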;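 also: cells transiently co-express mutant CFTR-F508del with the halide-sensitive YFP; corrector assay measuring rescue of mutant channel to the surface after 24 h compound exposure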
S100A4 MyoIIA: S100A4-myosin IIA interaction inhibition | inhibition, % at 10.7 µM | actives 0.14% (n = 360,000) | S100A4/TAMRA-MyoIIA peptide fluorescence polarization | P26447 | AID 652163;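 active = mean inhibition of at least 70% across replicates, with every replicate also reaching that level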
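incubation = readout 5 min after mixing, signal stable up to 60 min | system = S100A4 monomer protein | buffer or medium = HEPES pH 7.2 with CaCl2, KCl, NaCl, DTT, Triton | benchmarks = neutral control DMSO, positive control TFP | also added = fluorescent myosin IIA peptide, 5 nM | compound dosing = one concentration per compound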
AID977621: wild-type E. coli growth inhibition versus H69 humanized strain – H69 mutant RFP, wild-type GFP, cherry-pick, dose response; 1,900 tested, under 10 active; fluorescence, 24 h; activity change, negative = inhibition at 50 µM; shares compounds with Ecoli rRNA inh;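 active = Wild-type ribosome reporter drop at least double the humanized mutant ribosome reporter drop, growth loss under a set limit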;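 also: wild-type GFP and H69 mutant RFP strains grown together 50/50 in each well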
AID977628: growth of wild-type and h24-humanized E. coli strains – h24 mutant RFP vs wild-type GFP, cherry-pick, dose response. shares compounds with Ecoli rRNA inh. E. coli WT GFP strain growth, fluorescence, 24 h. activity change, negative = inhibition at 50 µM. 1,900 tested, under 10 active. AID 977628;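 active = compound lowering the normal-ribosome reporter at least twice as much as the humanized-ribosome reporter, growth loss under a set limit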;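 also: wild-type GFP and h24 humanized RFP strains co-cultured 1 to 1 per well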
* = called active by the depositor.

What do the screens show for `COc1cccc(NC(=O)CSc2nc3c(sc4ccccc43)c(=O)n2CCN(C)C)c1`?
Ecoli rRNA inh: -22*; SIRT5 block: -8; ERAP1 HTS inh: -1; F508del corr: -1; S100A4 MyoIIA: 6; AID977621: inconclusive; AID977628: -5.4

How did CCCCNC(=O)c1ccc2c(OCC)n(CCCC)nc2c1 do in these assays?
Ecoli rRNA inh: 1; ERAP1 HTS inh: -2; F508del corr: 1; S100A4 MyoIIA: 1

Results for N#Cc1ccccc1COC(=O)CCCC1=NS(=O)(=O)c2ccccc2N1 ?
Ecoli rRNA inh: -4; SIRT5 block: 32*; ERAP1 HTS inh: -1; F508del corr: 1; S100A4 MyoIIA: -4

What do the screens show for `CC1(c2ccc3ccccc3c2)NC(=O)N(CC(=O)N2CCN(c3ccccc3O)CC2)C1=O` (stereo unspecified)?
Ecoli rRNA inh: -20*; SIRT5 block: -3; ERAP1 HTS inh: 2; F508del corr: 2; S100A4 MyoIIA: 8; AID977621: -4.6; AID977628: -6.5

How did O=C1CCCCC1Nc1ccc(Br)cc1 (stereo unspecified) do in these assays?
Ecoli rRNA inh: -19*; SIRT5 block: 0; ERAP1 HTS inh: -1; F508del corr: -1; S100A4 MyoIIA: 5; AID977621: -0.88; AID977628: -11

Screening results as filed in PubChem.
